Experimental data gathered from unrelated publications.
pEC50, pIC50: −log10 of the molar value.
Cell line: HepG2
Read-out: cell growth or viability

COc1ccc(-c2cc(-c3ccc(OC)cc3)c3c(=O)n(C)c(=O)n(C)c3n2)cc1  pIC50 (MTT; 48 h): 4.76
CC(=O)Nc1ccc(Oc2nnc(-c3ccc(Cl)cc3)c3ccccc23)cc1  cell death (MTT; 2.5 µM): 93.5%
CC(=NNC(=O)COc1ccc2c(C)c(Cc3ccccc3)c(=O)oc2c1C)c1ccc(Br)cc1  viability (MTT; 6.3 µg/mL): 50.6%
CCOC(=O)c1nn(-c2cccc(Cl)c2)/c(=N/N=C(\C)c2ccc(NC(=O)c3ccccc3)cc2)s1  viability (MTT; 5 µM): 3%
CN(C)c1cc(NC(=O)CCc2ccccc2)c(O)c2c1C[C@H]1C[C@H]3[C@H](N(C)C)C(O)=C(C(N)=O)C(=O)[C@@]3(O)C(O)=C1C2=O  IC50 (ATP luminescence; 72 h): 165 µg/mL
CC(=NNC(=O)c1ccncc1)c1ccc(Nc2nnc(-c3ccc(Cl)cc3)c3ccccc23)cc1  cell death (MTT; 78 nM): 3.16%
Cc1nc2ccc(CN(C)c3ccc(C(=O)N[C@@H](CCC(=O)O)C(=O)O)s3)cc2c(=O)[nH]1  pIC50 (MTT; 48 h): 5.87
CCOC(=O)c1nn(-c2cccc(Cl)c2)/c(=N/N=C(\C)c2ccc(NC(=O)c3ccc(Cl)cc3)cc2)s1  viability (MTT; 0.625 µM): 2.86%
C=CC(=O)NC1CCN(c2ncc3ncnc(Nc4ccc(Oc5ccc6c(c5)ncn6C)c(C)c4)c3n2)CC1  pEC50: 6.47
CC(=O)c1nn(-c2ccc(C)cc2)/c(=N/N=C(\C)c2ccc(NC(=O)c3ccccc3)cc2)s1  viability (MTT; 0.156 µM): 28.5%
O=C(C=Cc1ccccc1)Nc1ccc(Oc2nnc(-c3ccc(Cl)cc3)c3ccccc23)cc1  cell death (MTT; 1.25 µM): 62.6%
CC(=O)c1nn(-c2ccccc2Cl)/c(=N/N=C(\C)c2ccc(NC(=O)c3ccccc3)cc2)s1  viability (MTT; 2.5 µM): 6.09%
CC(=NNC(=O)c1ccccc1O)c1ccc(Nc2nnc(-c3ccc(Cl)cc3)c3ccccc23)cc1  viability (MTT; 1.25 µM; 24 h): 87.2%
CC(=O)Nc1ccc(/C(C)=N/N=c2\sc(C(C)=O)nn2-c2ccc(C)cc2)cc1  viability (MTT; 0.625 µM): 99.8%
CC(=NNC(=O)c1cccnc1)c1ccc(Nc2nnc(-c3ccc(Cl)cc3)c3ccccc23)cc1  viability (MTT; 0.625 µM; 24 h): 49.9%
Cc1ccc(-c2cc(-c3c(Cl)cccc3Cl)c3c(=O)[nH]c(=O)[nH]c3n2)cc1  pIC50 (MTT; 48 h): 4.37
